Data as given in ChEMBL document CHEMBL3414552, “Design and structure activity relationship of tumor-homing histone deacetylase inhibitors conjugated to folic and pteroic acids” (Eur J Med Chem, 2015).
Activity calls are given as the source filed them. No cut-off for these calls is given here.

Key:
A549 = test: Cytotoxicity against human A549 cells at 100 uM after 72 hrs by MTS assay; format: functional; conditions: A549, 72 h
Outline: (§1)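 Cells kept in folate-free RPMI with 10% FBS and 1% pen/strep (KB, HeLa) or DMEM with 10% FBS and 1% pen/strep (A549). For the assay, cells were plated in folate-free RPMI for 24 h, then drug-treated for 72 h at 0.1% DMSO. Viability was read by MTS. Mean ± SD from at least 2 independent triplicate experiments.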

[1] = target: T1, Protein deacetylase HDAC6 (Homo sapiens) (UniProt Q9UBN7); test: Inhibition of HDAC6 in human KB cells assessed as increase in tubulin acetylation at >= IC50 after 4 hrs by Western blotting analysis; format: cell-based
T1 sequence (whole entry): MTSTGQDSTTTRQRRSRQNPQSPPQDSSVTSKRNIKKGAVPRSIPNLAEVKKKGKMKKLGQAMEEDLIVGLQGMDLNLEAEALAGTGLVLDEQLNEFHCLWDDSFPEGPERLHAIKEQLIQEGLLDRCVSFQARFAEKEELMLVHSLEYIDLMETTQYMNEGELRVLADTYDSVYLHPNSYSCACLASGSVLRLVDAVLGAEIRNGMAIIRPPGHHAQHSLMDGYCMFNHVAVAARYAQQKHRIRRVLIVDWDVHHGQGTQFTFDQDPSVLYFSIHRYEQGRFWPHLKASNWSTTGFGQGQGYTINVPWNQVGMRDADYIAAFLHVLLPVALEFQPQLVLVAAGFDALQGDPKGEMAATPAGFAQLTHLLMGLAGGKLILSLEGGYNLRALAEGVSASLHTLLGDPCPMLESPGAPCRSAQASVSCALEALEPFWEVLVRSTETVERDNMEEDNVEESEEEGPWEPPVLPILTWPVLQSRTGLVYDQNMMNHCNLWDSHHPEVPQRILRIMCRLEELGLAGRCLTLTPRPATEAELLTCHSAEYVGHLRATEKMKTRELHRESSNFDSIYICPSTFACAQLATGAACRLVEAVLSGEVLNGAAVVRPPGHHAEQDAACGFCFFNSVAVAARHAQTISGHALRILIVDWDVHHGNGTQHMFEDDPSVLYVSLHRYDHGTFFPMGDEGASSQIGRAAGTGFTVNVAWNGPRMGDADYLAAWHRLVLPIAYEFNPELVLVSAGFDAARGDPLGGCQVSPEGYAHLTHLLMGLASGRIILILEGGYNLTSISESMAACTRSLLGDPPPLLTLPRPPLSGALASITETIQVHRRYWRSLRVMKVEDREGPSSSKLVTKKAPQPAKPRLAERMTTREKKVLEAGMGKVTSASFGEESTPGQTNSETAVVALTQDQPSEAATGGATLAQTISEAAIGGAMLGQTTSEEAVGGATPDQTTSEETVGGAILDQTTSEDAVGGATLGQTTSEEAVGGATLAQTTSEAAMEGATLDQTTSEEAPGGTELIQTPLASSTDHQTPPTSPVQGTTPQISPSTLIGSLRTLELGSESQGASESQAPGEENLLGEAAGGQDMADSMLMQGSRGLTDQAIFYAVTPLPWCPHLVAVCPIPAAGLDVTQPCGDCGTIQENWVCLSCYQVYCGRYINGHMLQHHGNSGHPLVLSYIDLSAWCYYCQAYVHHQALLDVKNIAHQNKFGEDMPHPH
Outline: (§2)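 KB cells were plated for 24 h, then compound-treated for 4 h (tubulin acetylation) or 24 h (histone H4 acetylation). Cells were PBS-washed and lysed in CelLytic M with protease inhibitor cocktail. Protein was Bradford-quantified and equal amounts were resolved by SDS-PAGE at 100 V. Detection used IRDye680 and IRDye800 secondary antibodies.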

KB [2] = test: Cytotoxicity against human KB cells after 72 hrs by MTS assay; format: functional, cell-based
KB [3] = test: Cytotoxicity against human KB cells at 25 uM after 72 hrs by MTS assay in presence of folic acid
HeLa [4] = test: Cytotoxicity against human HeLa cells after 72 hrs by MTS assay; format: functional, cell-based
Histone deacetylase 8 = target: T2, Histone deacetylase 8 (Homo sapiens, UniProt Q9BY41); test: Inhibition of His-tagged HDAC8 (unknown origin) expressed in Escherichia coli BL21(DE3) after 60 mins by MALDI mass spectrometry
T2 sequence (Q9BY41 whole entry): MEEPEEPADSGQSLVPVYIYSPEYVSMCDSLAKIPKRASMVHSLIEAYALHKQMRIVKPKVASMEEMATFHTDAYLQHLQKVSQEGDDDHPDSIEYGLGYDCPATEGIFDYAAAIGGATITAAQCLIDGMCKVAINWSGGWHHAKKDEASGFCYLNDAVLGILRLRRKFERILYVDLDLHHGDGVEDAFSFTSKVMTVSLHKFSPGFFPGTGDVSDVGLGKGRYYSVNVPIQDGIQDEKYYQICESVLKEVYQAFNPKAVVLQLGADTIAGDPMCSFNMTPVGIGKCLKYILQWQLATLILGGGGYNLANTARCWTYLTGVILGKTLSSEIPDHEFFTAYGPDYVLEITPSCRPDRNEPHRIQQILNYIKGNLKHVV

Histone deacetylase 1 [5] = target: T3, Histone deacetylase 1 (Homo sapiens, UniProt Q13547); test: Inhibition of HDAC1 (unknown origin) after 60 mins by MALDI mass spectrometry
[6] = target: T4, Protein deacetylase HDAC6 (Homo sapiens, UniProt Q9UBN7); test: Inhibition of HDAC6 (unknown origin) after 60 mins by MALDI mass spectrometry
T4 sequence (Q9UBN7 whole entry): T1 sequence (whole entry)

HeLa [7] = test: Cytotoxicity against human HeLa cells at 100 uM after 72 hrs by MTS assay; format: functional; outline: as §1
[8] = target: T1, Protein deacetylase HDAC6 (Homo sapiens); test: Inhibition of His-tagged HDAC6 (unknown origin) expressed in Escherichia coli BL21(DE3) at 10 uM after 60 mins by MALDI mass spectrometry
Outline: (§3)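 Enzyme (250 nM) was incubated with inhibitor for 60 min at 37 °C in Tris-HCl pH 8.0 buffer containing NaCl, KCl, MgCl2 and BSA. Substrates were GRK(ac)FGC for HDAC1/HDAC8 and GRK(ac)YGC for HDAC6. Reactions were TSA-quenched, immobilized on maleimide SAMs and read by MALDI (SAMDI); deacetylation was taken as the product fraction.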

KB [9] = test: Cytotoxicity against human KB cells at 100 uM after 72 hrs by MTS assay; format: functional; outline: as §1
[10] = target: T5, Histone deacetylase 8 (Homo sapiens) (UniProt Q9BY41); test: Inhibition of His-tagged HDAC8 (unknown origin) expressed in Escherichia coli BL21(DE3) at 10 uM after 60 mins by MALDI mass spectrometry; outline: as §3
T5 sequence (whole entry): T2 sequence (Q9BY41 whole entry)

Histone deacetylase 1 [11] = target: T3, Histone deacetylase 1; test: Inhibition of His-tagged HDAC1 (unknown origin) expressed in Escherichia coli BL21(DE3) at 10 uM after 60 mins by MALDI mass spectrometry; outline: as §3
[12] = target: T1, Protein deacetylase HDAC6 (Homo sapiens); test: Inhibition of HDAC6 in human KB cells assessed as increase in tubulin acetylation at 100 uM after 4 hrs by Western blotting analysis; format: cell-based; outline: as §2
Homo sapiens [13] = organism: Homo sapiens; test: Selectivity ratio of IC50 for His-tagged HDAC1 (unknown origin) to IC50 for His-tagged HDAC6 (unknown origin); outline: as §3
Homo sapiens [14] = organism: Homo sapiens; test: Selectivity ratio of IC50 for His-tagged HDAC8 (unknown origin) to IC50 for His-tagged HDAC6 (unknown origin); outline: as §3

T3 sequence (Q13547 whole entry): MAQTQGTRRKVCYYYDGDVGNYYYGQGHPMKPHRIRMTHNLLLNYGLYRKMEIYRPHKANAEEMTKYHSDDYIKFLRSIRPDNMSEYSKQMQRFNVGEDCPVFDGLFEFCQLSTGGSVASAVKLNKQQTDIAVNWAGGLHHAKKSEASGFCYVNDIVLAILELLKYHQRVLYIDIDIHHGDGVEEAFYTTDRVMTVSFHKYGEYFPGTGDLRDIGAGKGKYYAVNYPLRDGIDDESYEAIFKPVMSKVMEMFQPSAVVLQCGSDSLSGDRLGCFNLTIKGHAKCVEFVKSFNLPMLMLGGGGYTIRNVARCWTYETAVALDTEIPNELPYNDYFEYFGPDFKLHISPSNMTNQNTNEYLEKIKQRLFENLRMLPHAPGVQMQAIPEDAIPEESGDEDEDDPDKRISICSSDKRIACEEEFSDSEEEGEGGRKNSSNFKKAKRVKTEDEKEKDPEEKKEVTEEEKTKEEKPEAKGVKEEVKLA

Row | SMILES | IC50 (Histone deacetylase 8) [nM] | IC50 (Histone deacetylase 1 [5]) [nM] | IC50 [6] [nM] | inhibition [10] [%] | inhibition at 100 µM (HeLa [7]) [%] | inhibition at 100 µM (KB [9]) [%] | other results
1 | Nc1nc2ncc(CNc3ccc(C(=O)N[C@@H](CCC(=O)NCCCCCCCC(=O)Nc4cc(-c5cccs5)ccc4N)C(=O)O)cc3)nc2c(=O)[nH]1 | 10000 | 287 |  |  |  |  | inhibition [8]: < 20%
2 | Nc1nc2ncc(CNc3ccc(C(=O)N[C@@H](CCC(=O)NCCCCCCCCC(=O)Nc4cc(-c5cccs5)ccc4N)C(=O)O)cc3)nc2c(=O)[nH]1 |  | 309 |  | < 20 |  |  | inhibition [8]: < 20%
3 | Nc1nc2ncc(CNc3ccc(C(=O)N[C@@H](CCC(=O)NCCCCCCC(=O)Nc4cc(-c5cccs5)ccc4N)C(=O)O)cc3)nc2c(=O)[nH]1 |  | 435 |  | < 20 |  |  | inhibition [8]: < 20%
4 | Nc1nc2ncc(CNc3ccc(C(=O)N[C@@H](CCC(=O)NO)C(=O)O)cc3)nc2c(=O)[nH]1 |  |  |  | < 20 |  |  | inhibition (Histone deacetylase 1 [11]): < 20%; inhibition [8]: < 20%
5 | CC(=O)Nc1ccc(C(=O)Nc2cc(-c3cccs3)ccc2N)cc1 |  |  |  |  |  |  | IC50 (KB [2]): 5270 nM
6 | Nc1nc2ncc(CNc3ccc(C(=O)N[C@@H](CCC(=O)NCCCCCCC(=O)NO)C(=O)O)cc3)nc2c(=O)[nH]1 | 2390 | 1770 | 132 |  | < 20 | < 20 | 
7 | Nc1nc2ncc(CNc3ccc(C(=O)N[C@@H](CCC(=O)NCCCC(=O)Nc4cc(-c5cccs5)ccc4N)C(=O)O)cc3)nc2c(=O)[nH]1 |  | 2940 |  | 23 |  |  | inhibition [8]: 22.8%
8 | Nc1nc2ncc(CNc3ccc(C(=O)N[C@@H](CCC(=O)NCCCCCCCCC(=O)NO)C(=O)O)cc3)nc2c(=O)[nH]1 | 1560 | 2760 | 179 |  |  |  | 

The next lines start with results.

Row | IC50 (Histone deacetylase 8) [nM] | IC50 (Histone deacetylase 1 [5]) [nM] | IC50 [6] [nM] | inhibition [10] [%] | SMILES | inhibition at 100 µM (HeLa [7]) [%] | inhibition at 100 µM (KB [9]) [%] | other results
9 | 9380 | 16.1 | 55.4 |  | Nc1nc2ncc(CNc3ccc(C(=O)NCCCCCCCC(=O)NO)cc3)nc2c(=O)[nH]1 |  |  | inhibition at 100 µM (A549): < 20%; Activity [1]: Active; IC50 (KB [2]): 30300 nM; Activity (KB [3]): inactive; IC50 (HeLa [4]): 56600 nM
10 | 1060 | 23.4 | 12.2 |  | Nc1nc2ncc(CNc3ccc(C(=O)NCCCCCCC(=O)NO)cc3)nc2c(=O)[nH]1 | 34 |  | inhibition at 100 µM (A549): < 20%; Activity [1]: Active; IC50 (KB [2]): 53700 nM
11 | 2370 | 1800 | 193 |  | Nc1nc2ncc(CNc3ccc(C(=O)N[C@@H](CCC(=O)NCCCCCCCC(=O)NO)C(=O)O)cc3)nc2c(=O)[nH]1 | < 20 | < 20 | 
12 |  |  | 8050 | 40 | Nc1nc2ncc(CNc3ccc(C(=O)N[C@@H](CCC(=O)NCCCC(=O)NO)C(=O)O)cc3)nc2c(=O)[nH]1 |  |  | inhibition (Histone deacetylase 1 [11]): < 20%
13 | 7590 | 524 | 10.2 |  | Nc1nc2ncc(CNc3ccc(C(=O)NCCCCCCCCC(=O)NO)cc3)nc2c(=O)[nH]1 | 35 | 33 | 
14 |  | 79.6 | 43.6 | 41 | Nc1nc2ncc(CNc3ccc(C(=O)NCCCCCC(=O)NO)cc3)nc2c(=O)[nH]1 | < 20 | 25 | 
15 |  |  | 1460 | 25 | Nc1nc2ncc(CNc3ccc(C(=O)NCCCC(=O)NO)cc3)nc2c(=O)[nH]1 | < 20 | < 20 | inhibition (Histone deacetylase 1 [11]): 22.1%
16 | 581 | 2390 | 17.6 |  | Nc1nc2ncc(CNc3ccc(C(=O)NO)cc3)nc2c(=O)[nH]1 |  |  | Activity [12]: Active; Ratio IC50 (Homo sapiens [13]): 130; Ratio IC50 (Homo sapiens [14]): 32
17 |  | 6150 | 212 | 39 | Nc1nc2ncc(CNc3ccc(C(=O)NCCCCC(=O)NO)cc3)nc2c(=O)[nH]1 | < 20 | < 20 | 
18 |  |  | 476 | 40 | Nc1nc2ncc(CNc3ccc(C(=O)NCCCCCCCCCC(=O)NO)cc3)nc2c(=O)[nH]1 | 36 | 47 | inhibition (Histone deacetylase 1 [11]): 53%
